From ChEMBL document CHEMBL2429728, “Novel Macrocyclic Amidinoureas: Potent Non-Azole Antifungals Active against Wild-Type and Resistant Candida Species” (2013)

Legend:
Format in all cases: functional
Candida tropicalis [1] = assay: Antifungal activity against Candida tropicalis ATCC 200956 after 24 hrs by visually and spectrophotometric analysis; details: ATCC 200956, 24 h
How it was run: (§1)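 Read-out is MIC90 in μg/mL, scored at 24 h both by eye and spectrophotometrically. The panel is Candida isolates that earlier reports describe as amphotericin B-resistant, with amphotericin B run alongside as the reference drug.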

Clavispora lusitaniae [2] = assay: Antifungal activity against Candida lusitaniae ATCC 60247 after 24 hrs by visually and spectrophotometric analysis; details: ATCC 60247, 24 h; how it was run: as §1
Clavispora lusitaniae [3] = assay: Antifungal activity against Candida lusitaniae ATCC 24348 after 24 hrs by visually and spectrophotometric analysis; details: ATCC 24348, 24 h; how it was run: as §1
Clavispora lusitaniae [4] = assay: Antifungal activity against Candida lusitaniae ATCC 200953 after 24 hrs by visually and spectrophotometric analysis; how it was run: as §1
Clavispora lusitaniae [5] = assay: Antifungal activity against Candida lusitaniae ATCC 200952 after 24 hrs by visually and spectrophotometric analysis; how it was run: as §1
Clavispora lusitaniae [6] = assay: Antifungal activity against Candida lusitaniae ATCC 200951 after 24 hrs by visually and spectrophotometric analysis; how it was run: as §1
Clavispora lusitaniae [7] = assay: Antifungal activity against Candida lusitaniae ATCC 200950 after 24 hrs by visually and spectrophotometric analysis; details: ATCC 200950, 24 h; how it was run: as §1
Candida albicans [8] = assay: Antifungal activity against Candida albicans ATCC 200955 after 24 hrs by visually and spectrophotometric analysis; details: ATCC 200955, 24 h
How it was run: (§2)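 Endpoint is MIC90, in μg/mL, read at 24 h by both visual inspection and spectrophotometry.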

Nakaseomyces glabratus [9] = assay: Antifungal activity against fluconazole-resistant Candida glabrata DSY2271 increase expressing of CgCDR2 genes after 24 hrs by visually and spectrophotometric analysis; details: DSY2271, 24 h; how it was run: as §2
Nakaseomyces glabratus [10] = assay: Antifungal activity against fluconazole-resistant Candida glabrata DSY2254 increase expressing of CgCDR1 and CgCDR2 genes after 24 hrs by visually and spectrophotometric analysis; details: DSY2254, 24 h; how it was run: as §2
Nakaseomyces glabratus [11] = assay: Antifungal activity against fluconazole-resistant Candida glabrata DSY756 increase expressing of CgCDR1, CgCDR2, and CgSNQ2 genes after 24 hrs by visually and spectrophotometric analysis; details: DSY756, 24 h; how it was run: as §2
Nakaseomyces glabratus [12] = assay: Antifungal activity against fluconazole-resistant Candida glabrata DSY754 increase expressing of CgCDR1 gene after 24 hrs by visually and spectrophotometric analysis; details: DSY754, 24 h; how it was run: as §2
Nakaseomyces glabratus [13] = assay: Antifungal activity against fluconazole-resistant Candida glabrata DSY530 increase expressing of CgCDR1 gene after 24 hrs by visually and spectrophotometric analysis; details: DSY530, 24 h; how it was run: as §2
Candida albicans [14] = assay: Antifungal activity against fluconazole-resistant Candida albicans DSY751 harboring ERG11 gene mutant and increase expressing of MDR1 gene after 24 hrs by visually and spectrophotometric analysis; details: DSY751, 24 h; how it was run: as §2
Candida albicans [15] = assay: Antifungal activity against fluconazole-resistant Candida albicans DSY775 harboring ERG11 gene mutant and increase expressing of CDR1 and CDR2 genes after 24 hrs by visually and spectrophotometric analysis; details: DSY775, 24 h; how it was run: as §2
Candida albicans [16] = assay: Antifungal activity against fluconazole-resistant Candida albicans DSY735 expressing high level of CDR1 and CDR2 genes after 24 hrs by visually and spectrophotometric analysis; details: DSY735, 24 h; how it was run: as §2
Candida albicans [17] = assay: Antifungal activity against fluconazole-resistant Candida albicans DSY292 harboring ERG11 gene mutant and increase expressing of MDR1 gene after 24 hrs by visually and spectrophotometric analysis; details: DSY292, 24 h; how it was run: as §2
Candida albicans [18] = assay: Antifungal activity against fluconazole-resistant Candida albicans DSY348 harboring ERG11 gene mutant and increase expressing of CDR1 and CDR2 genes after 24 hrs by visually and spectrophotometric analysis; details: DSY348, 24 h; how it was run: as §2
Candida albicans [19] = assay: Antifungal activity against fluconazole-resistant Candida albicans DSY289 harboring ERG11 gene mutant and increase expressing of CDR1 and CDR2 genes after 24 hrs by visually and spectrophotometric analysis; details: DSY289, 24 h; how it was run: as §2
Candida albicans [20] = assay: Antifungal activity against fluconazole-resistant Candida albicans DSY296 harboring ERG11 gene mutant and increase expressing of CDR1 and CDR2 genes after 24 hrs by visually and spectrophotometric analysis; details: DSY296, 24 h; how it was run: as §2
Candida albicans [21] = assay: Antifungal activity against fluconazole-resistant Candida albicans DSY284 harboring ERG11 gene mutant and increase expressing of CDR1 and CDR2 genes after 24 hrs by visually and spectrophotometric analysis; details: DSY284, 24 h; how it was run: as §2
Nakaseomyces glabratus [22] = assay: Antifungal activity against wild type Candida glabrata after 24 hrs by visually and spectrophotometric analysis
Kluyveromyces marxianus = assay: Antifungal activity against wild type Candida kefyr after 24 hrs by visually and spectrophotometric analysis
Candida tropicalis [23] = assay: Antifungal activity against wild type Candida tropicalis after 24 hrs by visually and spectrophotometric analysis
Candida parapsilosis = assay: Antifungal activity against wild type Candida parapsilosis ATCC 34136 after 24 hrs by visually and spectrophotometric analysis; details: Lodderomyces parapsilosis, ATCC 34136, 24 h
Pichia kudriavzevii = assay: Antifungal activity against wild type Candida krusei ATCC 14243 after 24 hrs by visually and spectrophotometric analysis; details: ATCC 14243, 24 h
[24] = tested on: Meyerozyma guilliermondii; assay: Antifungal activity against wild type Candida guilliermondii after 24 hrs by visually and spectrophotometric analysis
Candida albicans [25] = assay: Antifungal activity against wild type Candida albicans ATCC 60193 after 24 hrs by visually and spectrophotometric analysis; details: ATCC 60193, 24 h

SMILES | MIC90 (Candida tropicalis [1]) | MIC90 (Clavispora lusitaniae [2]) | MIC90 (Clavispora lusitaniae [3]) | MIC90 (Clavispora lusitaniae [4]) | MIC90 (Clavispora lusitaniae [5]) | MIC90 (Clavispora lusitaniae [6]) | MIC90 (Clavispora lusitaniae [7]) | MIC90 (Candida albicans [8]) | MIC90 (Nakaseomyces glabratus [9]) | MIC90 (Nakaseomyces glabratus [10]) | MIC90 (Nakaseomyces glabratus [11]) | MIC90 (Nakaseomyces glabratus [12]) | MIC90 (Nakaseomyces glabratus [13]) | MIC90 (Candida albicans [14]) | MIC90 (Candida albicans [15]) | MIC90 (Candida albicans [16]) | MIC90 (Candida albicans [17]) | MIC90 (Candida albicans [18]) | MIC90 (Candida albicans [19]) | MIC90 (Candida albicans [20]) | also measured
C/C=C/CNC(=N)NCCCCCCCCN1CCCCOc2ccccc2CNC(=N)NC1=O.O=C(O)C(F)(F)F | 16 µg/mL | 16 µg/mL | 8 µg/mL | 16 µg/mL | 8 µg/mL | 8 µg/mL | 8 µg/mL | 8 µg/mL | 64 µg/mL | 64 µg/mL | 64 µg/mL | 64 µg/mL | 64 µg/mL | 16 µg/mL | 16 µg/mL | 8 µg/mL | 16 µg/mL | 8 µg/mL | 8 µg/mL | 16 µg/mL | MIC90 (Candida albicans [21]): 16 µg/mL; MIC90 (Nakaseomyces glabratus [22]): 64 µg/mL; MIC90 (Kluyveromyces marxianus): 4 µg/mL; MIC90 (Candida tropicalis [23]): 8 µg/mL; MIC90 (Candida parapsilosis): 8 µg/mL; MIC90 (Pichia kudriavzevii): 32 µg/mL; MIC90 [24]: 16 µg/mL; MIC90 (Candida albicans [25]): 16 µg/mL
C/C=C/CNC(=N)NCCCCCCCCN1CCCCCOc2ccccc2CNC(=N)NC1=O.O=C(O)C(F)(F)F | 4 µg/mL | 4 µg/mL | 2 µg/mL | 4 µg/mL | 2 µg/mL | 2 µg/mL | 2 µg/mL | 1 µg/mL | 8 µg/mL | 16 µg/mL | 8 µg/mL | 16 µg/mL | 8 µg/mL | 4 µg/mL | 4 µg/mL | 2 µg/mL | 4 µg/mL | 2 µg/mL | 2 µg/mL | 4 µg/mL | MIC90 (Candida albicans [21]): 2 µg/mL; MIC90 (Nakaseomyces glabratus [22]): 8 µg/mL; MIC90 (Kluyveromyces marxianus): 4 µg/mL; MIC90 (Candida tropicalis [23]): 2 µg/mL; MIC90 (Candida parapsilosis): 2 µg/mL; MIC90 (Pichia kudriavzevii): 8 µg/mL; MIC90 [24]: 2 µg/mL; MIC90 (Candida albicans [25]): 4 µg/mL
C/C=C/CNC(=N)NCCCCCCCCN1CCCCCCOc2ccccc2CNC(=N)NC1=O.O=C(O)C(F)(F)F | 10 µg/mL | 5 µg/mL | 5 µg/mL | 5 µg/mL | 5 µg/mL | 5 µg/mL | 5 µg/mL | 5 µg/mL | 36 µg/mL | 40 µg/mL | 36 µg/mL | 40 µg/mL | 36 µg/mL | 10 µg/mL | 10 µg/mL | 5 µg/mL | 10 µg/mL | 5 µg/mL | 5 µg/mL | 10 µg/mL | MIC90 (Candida albicans [21]): 9 µg/mL; MIC90 (Nakaseomyces glabratus [22]): 16 µg/mL; MIC90 (Kluyveromyces marxianus): 2 µg/mL; MIC90 (Candida tropicalis [23]): 1 µg/mL; MIC90 (Candida parapsilosis): 2 µg/mL; MIC90 (Pichia kudriavzevii): 4 µg/mL; MIC90 [24]: 2 µg/mL; MIC90 (Candida albicans [25]): 4 µg/mL
